# Reference: ChEMBL document CHEMBL4665656, “Toxicity, bioactivity, release of HS in vivo and pharmaco-kinetics of HS-donors with thiophosphamide structure” (Eur J Med Chem, 2019)
# Active and inactive are the calls of the source. The calls are words filed in the database; no cut-off is given here.
# Key:
# [1] = Cytotoxicity against mouse RAW264.7 cells assessed as cell viability at 20 to 100 microM after 24 hrs by MTT assay; format: cell-based; details: dose 20-100 µM, read-out: Activity
# Summary of the method: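 RAW264.7 macrophages in high-glucose DMEM with 10% heat-inactivated FBS, 37 °C, 5% CO2. LPS 1 µg/mL with or without compound (20 and 100 µM) for 24 h. Then MTT 4 h, formazan dissolved in DMSO, A570, expressed as % of control.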
# [2] = Induction of H2S generation assessed as half life at 150 uM incubated at 37 degC and pH 7.4 by fluorescence spectrophotometry; format: functional
# Summary of the method: (§1)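 Donor at 150 µM final, mixed with 200 µM sulfonyl-azide fluorescent probe in buffer/acetonitrile (1:9) at set pH. Cuvette held in a water bath at 22 °C or 37 °C, with fluorescence read three times at intervals. H2S was quantified from a Na2S standard curve (0–200 µM, probe 200 µM).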
# [3] = Cytotoxicity against rat H9C2 cells assessed as cell viability at 100 uM measured after 24 hrs by MTT assay; format: cell-based; details: read-out: Activity
# [4] = Toxicity in zebra fish assessed as decrease in survival rate at <=20 uM measured after 120 hpf by microscopic analysis relative control; parameters: species or system Danio rerio; details: zebrafish
# Summary of the method: (§2)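 Wild-type AB zebrafish embryos were checked at 4 hpf, and normally developed ones were used. There were 100 embryos per group, split into three replicates, one per well in 200 µL solution under sealing film. Mortality was recorded at 24–168 hpf. Vehicle control was DMF diluted 1:1000. Values are mean ±SD of three independent experiments.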
# RAW264.7 = assay: Anti-inflammatory activity in mouse RAW264.7 cells assessed as inhibition of LPS-induced NO production preincubated for 4 hr followed by LPS addition and measured after 24 hrs relative to control; format: functional, cell-based; details: dose 100.0 µM, time 28.0 hrs
# Summary of the method: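 RAW264.7 cells exposed to LPS 1 µg/mL with compound (20 and 100 µM) for 24 h. Nitrite in medium measured by Griess reagent, […], against a sodium nitrite standard curve (0–100 µM). Four parallel groups, mean ± SD.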
# [5] = Induction of H2S generation assessed as Cmax at 150 uM incubated at 22 degC and pH 8 by fluorescence spectrophotometry; format: functional; summary of the method: as §1
# [6] = Toxicity in Wistar rat assessed as effect on WBC level at 0.01 mmol/kg, ip, administered daily for 14 days (reference value: 5.82 10^9/L); details: in vivo, 336 h, time 14 day
# [7] = Toxicity in Wistar rat assessed as congested central venous and hepatic sinuses and swollen hepatocytes at 0.01 mmol/kg, ip administered for 14 days; format: organism-based; details: in vivo, 336 h, time 14 day
# Summary of the method: (§3)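 Wistar rats (6/group) dosed ip daily for 14 days with compound in 10% DMSO; vehicle controls received 10% DMSO. Liver, kidney and spleen were fixed in 4% glutaraldehyde, sectioned, H-E stained and examined microscopically.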
# [8] = Drug metabolism in Wistar rat liver homogenate assessed as metabolite 3b retention time incubated for 36 hrs by LC-MS analysis; format: ADME, tissue-based; details: tissue homogenate
# [9] = Toxicity in Wistar rat assessed as damaged glomeruli, marked gaps and swollen proximal convoluted tubules at 0.01 mmol/kg, ip administered for 14 days; format: organism-based; details: in vivo, 336 h, time 14 day; summary of the method: as §3
# [10] = Induction of H2S generation assessed as Cmax at 150 uM incubated at 37 degC and pH 5 by fluorescence spectrophotometry; format: functional; summary of the method: as §1
# [11] = Induction of H2S generation assessed as Cmax Induction of H2S generation assessed as Cmax at 150 uM incubated at 37 degC and pH 7.4 by fluorescence spectrophotometry; format: functional; summary of the method: as §1
# WI-38 = assay: Cytotoxicity in human W138 cells assessed as growth inhibition incubated for 24 hrs by MTT assay; format: cell-based; details: WI-38, 24 h
# Summary of the method: (§4)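 Cells were grown in RPMI 1640 with 10% FBS at 37 °C and 10% CO2, seeded at 6×10^3 cells/well. Exposure was 24 h, with viability by MTT, in triplicate cultures. IC50 was reported as mean ± SD.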
# [12] = Induction of H2S generation assessed as half life at 150 uM incubated at 37 degC and pH 5 by fluorescence spectrophotometry; format: functional; summary of the method: as §1
# [13] = Induction of H2S generation assessed as half life at 150 uM incubated at 22 degC and pH 8 by fluorescence spectrophotometry; format: functional; summary of the method: as §1
# [14] = Induction of H2S generation assessed as half life at 150 uM incubated at 22 degC and pH 1.2 by fluorescence spectrophotometry; format: functional; summary of the method: as §1
# [15] = Toxicity in Wistar rat assessed as large and inflamed nucleus in spleen at 0.01 mmol/kg, ip administered for 14 days; format: organism-based; details: in vivo, 336 h, time 14 day; summary of the method: as §3
# HepG2 = assay: Cytotoxicity in human HePG2 cells assessed as growth inhibition incubated for 24 hrs by MTT assay; format: functional, cell-based; details: HepG2, 24 h; summary of the method: as §4
# [16] = Induction of H2S generation assessed as Cmax at 150 uM incubated at 22 degC and pH 1.2 by fluorescence spectrophotometry; format: functional; summary of the method: as §1
# H9c2 = assay: Cardioprotective activity against H2O2- induced toxicity in rat H9c2 cells assessed as effect on cell morphology at 50 uM incubated for 8 hrs co-treated with 50 uM H2O2 measured after 24 hrs […]; format: functional, cell-based
# Summary of the method: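 H9c2 cells in 24-well plates treated with H2O2 (50, 200 or 400 µM) for 8 h plus compound 50 µM, 24 h total. Cells were stained with Giemsa for 30 min and morphology examined by microscopy.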
# MCF7 = assay: Cytotoxicity in human MCF-7 cells assessed as growth inhibition incubated for 24 hrs by MTT assay; format: functional, cell-based; details: MCF7, 24 h; summary of the method: as §4
# HT-29 = assay: Cytotoxicity in human HT-29 cells assessed as growth inhibition incubated for 24 hrs by MTT assay; format: functional, cell-based; details: HT-29, 24 h; summary of the method: as §4
# [17] = Toxicity in zebra fish assessed as hatching rate at 0.5 uM measured after 120 hpf by microscopic analysis; parameters: species or system Danio rerio; details: zebrafish
# [18] = Toxicity in zebra fish assessed as decrease in hatching rate at <=20 uM measured after 120 hpf by microscopic analysis relative control; parameters: species or system Danio rerio; scale not given: the % may be the effect or the level left; details: zebrafish, 5 µM
# [19] = Toxicity in zebra fish embryo assessed as decrease in spontaneous movement at 5 uM measured after 24 hpf by microscopic analysis; parameters: species or system Danio rerio; details: zebrafish
# Summary of the method: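 Normal AB embryos were exposed to compound or DMF vehicle (1:1000) from 4 to 24 hpf. Ten embryos per group were chosen at random. Spontaneous movement was recorded for 5 min under a stereoscopic dissecting microscope and expressed as frequency per min. Values are mean ±SD of three independent experiments.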
# [20] = Toxicity in Wistar rat assessed as effect on RBC level at 0.01 mmol/kg, ip, administered daily for 14 days (reference value: […]); details: in vivo, 336 h, time 14 day
# [21] = Induction of H2S generation assessed as half life at 150 uM incubated at 22 degC and pH 7.4 by fluorescence spectrophotometry; format: functional; summary of the method: as §1
# [22] = Toxicity in Wistar rat assessed as effect on hemoglobin level at 0.01 mmol/kg, ip, administered daily for 14 days (reference value: 98 g/l); details: in vivo, 336 h, time 14 day
# [23] = Toxicity in Wistar rat assessed as effect on platelet level at 0.01 mmol/kg, ip, administered daily for 14 days (reference value: 8.57 10^9/L); details: in vivo, 336 h, time 14 day
# [24] = Toxicity in zebra fish assessed as survival rate at 0.5 uM measured after 120 hpf by microscopic analysis; parameters: species or system Danio rerio; details: zebrafish; summary of the method: as §2
SMILES,viability at 24 h [1],T1/2 [2],"viability at 24 h, 100 µM [3]",Activity [4],Activity (RAW264.7),Cmax [5],Activity [6],Activity [7],Retention_time [8],Activity [9],Cmax [10],Cmax [11],IC50 (WI-38),T1/2 [12],T1/2 [13],T1/2 [14],Activity [15],IC50 (HepG2),Cmax [16],Activity (H9c2),other results
S=P1(c2ccccc2)NCCCO1 (stereo not given),70%,35.7 min,> 90%,50%,Dose-dependent effect,25.6 µM,3.23 10^9/L,Toxic,8.63 min,Toxic,35.8 µM,26.5 µM,720 µM,36.6 min,35.1 min,35 min,Toxic,629 µM,25 µM,Active,IC50 (MCF7): 752 µM; IC50 (HT-29): 1050 µM; Activity [17]: Non-Toxic; Activity [18]: 50%; Activity [19]: Toxic; Activity [20]: 8.42 10^12/L; T1/2 [21]: 36.8 min; Activity [22]: 190 g/L; Activity [23]: 628 10^9/L; Activity [24]: Non-Toxic
O=C([O-])[C@H](Cc1cc2ccccc2[nH]1)NP([O-])(=S)c1ccccc1.[Li+].[Li+] (stereo not given in full),70%,3.07 min,> 90%,50%,Dose-dependent effect,118 µM,4.01 10^9/L,Toxic,7.9 min,Toxic,124 µM,124 µM,724 µM,2.9 min,8.54 min,2.97 min,Toxic,315 µM,118 µM,Active,IC50 (MCF7): 838 µM; IC50 (HT-29): 742 µM; Activity [17]: Non-Toxic; Activity [18]: 50%; Activity [19]: Toxic; Activity [20]: 5.98 10^12/L; T1/2 [21]: 6.97 min; Activity [22]: 168 g/L; Activity [23]: 530 10^9/L; Activity [24]: Non-Toxic
